Experiments:
[1] = target: T1, Prostaglandin D2 receptor 2 (Homo sapiens, UniProt Q9Y5Y4); experiment: Displacement of [3H]PGD2 from human CRTH2 expressed in chinese hamster CHO cells by liquid scintillation counting; assay type: cell-based
T1 sequence (Q9Y5Y4 whole entry): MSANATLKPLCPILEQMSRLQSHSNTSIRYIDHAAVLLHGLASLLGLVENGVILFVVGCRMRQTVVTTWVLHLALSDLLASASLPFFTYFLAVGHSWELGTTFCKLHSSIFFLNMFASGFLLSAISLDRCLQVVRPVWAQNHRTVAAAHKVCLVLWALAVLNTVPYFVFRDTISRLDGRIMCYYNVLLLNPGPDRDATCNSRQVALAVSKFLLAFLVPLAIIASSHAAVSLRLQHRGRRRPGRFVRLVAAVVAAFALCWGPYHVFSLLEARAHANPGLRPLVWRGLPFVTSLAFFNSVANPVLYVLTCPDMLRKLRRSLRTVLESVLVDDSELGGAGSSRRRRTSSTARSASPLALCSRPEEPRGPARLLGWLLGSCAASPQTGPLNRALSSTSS
Summary of the method: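 Scintillation proximity competition assay: 2–5 μg human CRTH2 cell membranes, 1.5 nM [3H]PGD2, WGA-SPA beads, 10 mM HEPES/KOH pH 7.4, 10 mM MnCl2, protease inhibitors, 1% DMSO; 90 min, room temperature, shaking. Nonspecific binding defined with 1 μM PGD2. Ki by Cheng–Prusoff, mean of ≥3 independent dose–response experiments.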

[2] = Percentage unbound in human plasma; assay type: ADME, cell-free
[3] = Percentage unbound in rat plasma; assay type: ADME, cell-free
[4] = Percentage unbound in mouse plasma; assay type: ADME, cell-free
[5] = Clearance in BALB/c mouse at 5 mg/kg, po by LC/MS/MS analysis; assay type: ADME, organism-based; set-up: dose 5 mg/kg, route oral; details: in vivo

Structure (SMILES)	Ki [1] [nM]	further results
COc1cccc(-c2ccc(C#Cc3cc(Cl)ccc3OCC(=O)O)cc2S(C)(=O)=O)c1	8	–
CCCS(=O)(=O)c1cccc(C#Cc2c(OCC(=O)O)ccc3ccccc23)c1	44	–
O=C(O)COc1ccc(Cl)cc1C#Cc1ccccc1C(F)(F)F	24	–
CN(C)S(=O)(=O)c1cccc(C#Cc2cc(Cl)ccc2OCC(=O)O)c1	14	–
O=C(O)COc1ccccc1C#Cc1ccccc1Cl	747	–
Cc1ccc(S(=O)(=O)CCc2ccccc2)cc1C#Cc1cc(Cl)ccc1OCC(=O)O	7	–
Cc1ccncc1C#Cc1cc(Cl)ccc1OCC(=O)O	25	–
O=C(O)COc1ccc(Cl)cc1C#Cc1ccc(F)cc1F	101	–
CNS(=O)(=O)c1ccc(C)c(C#Cc2cc(Cl)ccc2OCC(=O)O)c1	10	–
O=C(O)COc1ccc(Cl)cc1C#Cc1ccncc1	601	–
Cc1ccc(S(=O)(=O)NC(C)(C)C)cc1C#Cc1cc(Cl)ccc1OCC(=O)O	5	–
Cc1ccc(S(=O)(=O)C(C)C)cc1C#Cc1cc(Cl)ccc1OCC(=O)O	6	–
CN(C)C(=O)c1cccc(C#Cc2cc(Cl)ccc2OCC(=O)O)c1	52	–
O=C(O)COc1ccc(Cl)cc1C#Cc1ccc2c(c1)S(=O)(=O)CC2	23	–
Cc1ccc(S(=O)(=O)c2ccccc2)cc1C#Cc1cc(Cl)ccc1OCC(=O)O	6	–
CCCc1ccc(S(C)(=O)=O)cc1C#Cc1cc(Cl)ccc1OCC(=O)O	8.6	fraction unbound [2]: 0.002; fraction unbound [3]: 0.002; fraction unbound [4]: 0.006
CC1(C)C(=O)c2ccc(C#Cc3cc(Cl)ccc3OCC(=O)O)cc2S1(=O)=O	31	–
CCCCCCc1ccncc1C#Cc1cc(Cl)ccc1OCC(=O)O	43	–
CC(C)S(=O)(=O)c1ccc(Cl)c(C#Cc2cc(Cl)ccc2OCC(=O)O)c1	2.9	CL/F [5]: 11.7 mL/min/kg
CC(C)Cc1ccncc1C#Cc1cc(Cl)ccc1OCC(=O)O	4.9	–
CCCS(=O)(=O)c1cccc(C#Cc2cc(-c3ccsc3)ccc2OCC(=O)O)c1	18	–
CCCS(=O)(=O)c1cccc(C#Cc2cc(-c3sc(C)nc3C)ccc2OCC(=O)O)c1	54	–
O=C(O)COc1ccc(Cl)cc1C#Cc1cccc(C(F)(F)F)c1	92	–
O=C(O)COc1ccc(Cl)cc1C#Cc1cc(CO)ccc1F	73	–

Structure (SMILES)	Ki [1] [nM]	further results
O=C(O)COc1ccc(Cl)cc1C#Cc1ccccc1	108	–
N#Cc1ccc(OCC(=O)O)c(C#Cc2ccccc2Cl)c1	24	–
CS(=O)(=O)c1cc(C#Cc2cc(Cl)ccc2OCC(=O)O)ccc1-c1ccccc1Cl	3.5	–
Cc1ccc(OCC(=O)O)c(C#Cc2ccccc2Cl)c1	283	–
O=C(O)COc1ccc(Cl)cc1C#Cc1ccccc1Cl	28	–
CCCS(=O)(=O)c1cccc(C#Cc2cc(F)ccc2OCC(=O)O)c1	65	–
Cc1ccc(S(=O)(=O)Cc2ccccc2)cc1C#Cc1cc(Cl)ccc1OCC(=O)O	5	–
COC1c2ccc(C#Cc3cc(Cl)ccc3OCC(=O)O)cc2S(=O)(=O)C1(C)C (configuration not stated)	21	–
O=C(O)COc1ccc(Cl)cc1C#Cc1ccc2c(c1)S(=O)(=O)c1ccccc1-2	12	fraction unbound [2]: < 0.001; CL/F [5]: 1.67 mL/min/kg
O=C(O)COc1cc(F)ccc1C#Cc1ccccc1Cl	4780	–
COCc1ccc(C#Cc2cc(Cl)ccc2OCC(=O)O)c(F)c1	22	–
Cc1ccc(S(=O)(=O)CC(C)C)cc1C#Cc1cc(Cl)ccc1OCC(=O)O	3	–
O=C(O)COc1ccc(Cl)cc1C#Cc1ccc(Cl)s1	183	–
O=C(O)COc1ccc(Cl)cc1C#Cc1cccc(S(=O)(=O)CCO)c1	10	fraction unbound [2]: 0.047; fraction unbound [3]: 0.081; fraction unbound [4]: 0.3
CS(=O)(=O)c1cc(C#Cc2cc(Cl)ccc2OCC(=O)O)ccc1-c1ccccc1	5	–
CCCS(=O)(=O)c1ccc(C)c(C#Cc2cc(Cl)ccc2OC(C)C(=O)O)c1 (configuration not stated)	1.2	–
CCCS(=O)(=O)c1ccc(C)c(C#Cc2cc(Cl)ccc2OC(CC)C(=O)O)c1 (configuration not stated)	30	–
Cc1ccc(S(=O)(=O)N2CCCCC2)cc1C#Cc1cc(Cl)ccc1OCC(=O)O	5	–
CCN(Cc1cc(-c2ccc(OC)cn2)ccc1-c1cc(CC(=O)O)ccc1OC)C(=O)C1CC1	5	–
CS(=O)(=O)Nc1cncc(C#Cc2cc(Cl)ccc2OCC(=O)O)c1	19	–
Cc1ccc(S(=O)(=O)N(C)CCCN(C)C)cc1C#Cc1cc(Cl)ccc1OCC(=O)O	287	–
CCCS(=O)(=O)c1cc(C#Cc2cc(Cl)ccc2OCC(=O)O)c(C)cc1NC(C)=O	1.3	–
CC1(C)C(O)c2ccc(C#Cc3cc(Cl)ccc3OCC(=O)O)cc2S1(=O)=O (configuration not stated)	33	–
CC(C)S(=O)(=O)c1cc(C#Cc2cc(Cl)ccc2OCC(=O)O)ccc1C(=O)N1CCOCC1	87	–

Structure (SMILES)	Ki [1] [nM]	further results
CCCS(=O)(=O)c1cccc(C#Cc2cc(-c3cccs3)ccc2OCC(=O)O)c1	12	–
CC(C)(C)N1C(=O)c2ccc(C#Cc3cc(Cl)ccc3OCC(=O)O)cc2S1(=O)=O	14	–
Cc1ccc(S(=O)(=O)CCO)cc1C#Cc1cc(Cl)ccc1OCC(=O)O	19	–
CS(=O)(=O)Nc1cccc(C#Cc2cc(Cl)ccc2OCC(=O)O)c1	54	–
C[S+]([O-])c1cccc(C#Cc2cc(Cl)ccc2OCC(=O)O)c1 (configuration not stated)	3.2	–
O=C(O)COc1ccc(Cl)cc1C#Cc1ccccn1	1120	–
CS(=O)(=O)c1ccc(C#Cc2cc(Cl)ccc2OCC(=O)O)cc1	86	–
Cc1cc[n+]([O-])cc1C#Cc1cc(Cl)ccc1OCC(=O)O	17	–
CS(=O)(=O)c1cc(C#Cc2cc(Cl)ccc2OCC(=O)O)ccc1-c1ccc(C(F)(F)F)cc1	43	–
CCS(=O)(=O)c1ccc(C)c(C#Cc2cc(Cl)ccc2OCC(=O)O)c1	8.6	–
Cc1ccc(S(=O)(=O)N(C)CCN(C)C)cc1C#Cc1cc(Cl)ccc1OCC(=O)O	369	–
CC1(O)c2ccc(C#Cc3cc(Cl)ccc3OCC(=O)O)cc2S(=O)(=O)C1(C)C (configuration not stated)	28	–
O=C(O)COc1ccc(Cl)cc1C#Cc1cccnc1	117	fraction unbound [2]: 0.029
CN(c1cncc(C#Cc2cc(Cl)ccc2OCC(=O)O)c1)S(C)(=O)=O	378	–
COc1ccc(-c2ccc(C#Cc3cc(Cl)ccc3OCC(=O)O)cc2S(C)(=O)=O)cc1	7	–
CCN(CC)S(=O)(=O)c1ccc(C)c(C#Cc2cc(Cl)ccc2OCC(=O)O)c1	3.4	–
CC(C)S(=O)(=O)c1cc(C#Cc2cc(Cl)ccc2OCC(=O)O)ccc1C(=O)N(C)C	65	–
Cc1ccc(S(=O)(=O)N2CCN(C)CC2)cc1C#Cc1cc(Cl)ccc1OCC(=O)O	21	–
O=C(O)COc1ccc(Cl)cc1C#Cc1ccccc1F	47	–
Cn1ccnc1C#Cc1cc(Cl)ccc1OCC(=O)O	1470	–
O=C(O)COc1ccc(Cl)cc1C#Cc1ccc2c(c1)S(=O)(=O)C=C2	25	–
CCCC(Oc1ccc(Cl)cc1C#Cc1cc(S(=O)(=O)CCC)ccc1C)C(=O)O (configuration not stated)	57	–
O=C(O)COc1ccc(Cl)cc1C#Cc1cccc(CO)c1F	41	–
CN(c1cccc(C#Cc2cc(Cl)ccc2OCC(=O)O)c1)S(C)(=O)=O	122	–

Structure (SMILES)	Ki [1] [nM]	further results
CCCS(=O)(=O)c1ccc(C)c(C#Cc2cc(Cl)ccc2OC(CC(C)C)C(=O)O)c1 (configuration not stated)	515	–
CN(C)C(=O)c1ccc(C#Cc2cc(Cl)ccc2OCC(=O)O)cc1	55	–
CCCS(=O)(=O)c1cccc(C#Cc2cc(C(F)(F)F)ccc2OCC(=O)O)c1	10	–
COc1ccccc1C#Cc1cc(Cl)ccc1OCC(=O)O	190	–
COCc1ccc(F)c(C#Cc2cc(Cl)ccc2OCC(=O)O)c1	72	–
CCCc1ccncc1C#Cc1cc(Cl)ccc1OCC(=O)O	4.3	–
CS(=O)(=O)Cc1cccc(C#Cc2cc(Cl)ccc2OCC(=O)O)c1	48	–
Cc1ccc(S(=O)(=O)CCCO)cc1C#Cc1cc(Cl)ccc1OCC(=O)O	8	fraction unbound [2]: 0.015; fraction unbound [3]: 0.018; fraction unbound [4]: 0.048
CCN(CC)C(=O)c1ccc(C#Cc2cc(Cl)ccc2OCC(=O)O)cc1S(=O)(=O)C(C)C	46	–
CS(=O)(=O)c1cncc(C#Cc2cc(Cl)ccc2OCC(=O)O)c1	60	–
Cc1ncccc1C#Cc1cc(Cl)ccc1OCC(=O)O	143	–
O=C(O)COc1ccc(Cl)cc1C#Cc1cncc(S(=O)(=O)NCCO)c1	301	–
O=C(O)COc1ccc(Cl)cc1C#Cc1cccc(S(=O)(=O)CCCO)c1	28	–
CCCS(=O)(=O)c1ccc(F)c(C#Cc2cc(Cl)ccc2OC(C)C(=O)O)c1 (configuration not stated)	3	–
CS(=O)(=O)c1cc(C#Cc2cc(Cl)ccc2OCC(=O)O)ccc1-c1cccc(Cl)c1	16	–
CS(=O)(=O)c1cc(C#Cc2cc(Cl)ccc2OCC(=O)O)ccc1-c1ccc(Cl)cc1	14	–
O=C(O)COc1ccc(Cl)cc1C#Cc1ccc(Cl)cc1	60	–
CCCS(=O)(=O)c1ccc(F)c(C#Cc2cc(Cl)ccc2OC(C)(C)C(=O)O)c1	260	–
CCCS(=O)(=O)c1cccc(C#Cc2c(Cl)cccc2OCC(=O)O)c1	55	–
COC1(C)c2ccc(C#Cc3cc(Cl)ccc3OCC(=O)O)cc2S(=O)(=O)C1(C)C (configuration not stated)	25	–
O=C(O)COc1ccc(Cl)cc1C#Cc1cncc(S(=O)(=O)N2CCOCC2)c1	41	–
Cc1ncc(S(=O)(=O)N(C)C)cc1C#Cc1cc(Cl)ccc1OCC(=O)O	41	–
